Entries after “also recorded” stand apart in the source; their conditions may differ. Where only a bound is given, the exact number is not on record here.

The subject of data set [1] is human foreskin fibroblasts (HFF). In words: Mammalian cell cytotoxicity screen. It counts as cell-based. Conditions: Fibroblast, 24 h, read-out: HFF IC50. A digest of the protocol:
(§1)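 HFF and U-20S were kept in DMEM with 10% heat-inactivated bovine serum, 2 mM L-glutamine, penicillin/streptomycin, 10% Medium 199 and gentamicin, at 36.5 °C with 5% CO2. Confluent cells (~20,000/well plated) were treated with 0–100 µM test compound for 24 h in duplicate. Alamar Blue (0.5 mM resazurin, 4 h, 37 °C) was read at ex 530/25, em 590/25; untreated cells defined 100% viability.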

Data set [2] deals with murine macrophages (NR-9456). In words: Mammalian cell cytotoxicity screen. It counts as cell-based. To be noted: Mus musculus, Macrophage, 24 h, read-out: NR-9456 IC50. A digest of the protocol:
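Murine macrophages NR-9456 were maintained with added 1 mM sodium pyruvate and plated at ~20,000/well to confluence. They were exposed to 0–100 µM test compound for 24 h in duplicate. Resazurin (0.5 mM) was added for 4 h at 37 °C with 5% CO2, and fluorescence was read at ex 530/25, em 590/25. Viability was normalised to no-compound wells (100%).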

Data set [3] has as its system RH-dTom tachyzoites in pre-treated HFF cells. Description: Host cell. It counts as cell-based, Toxoplasma gondii. A digest of the protocol:
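HFF were grown to confluence in 96-well plates and exposed to 10 µM test compound for 24 h at 37 °C, in triplicate. Cells were washed twice with D10 medium, then infected with RH-dTom tachyzoites. Parasite growth was followed by fluorescence for 5 days post-infection and expressed relative to control.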

Data set [4] concerns human osteosarcoma cells (U-20S). In words: Mammalian cell cytotoxicity screen. To be noted: U2OS, 24 h, read-out: U2OS IC50. It counts as cell-based. In short, it runs like this:
as §1

Data set [5] has as its target human albumin (Homo sapiens, UniProt P02768). Description: Chromatography-based protein binding. It counts as in vitro ADME. Conditions: estimated by chromatographic method, human albumin column. In short, it runs like this:
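Plasma protein binding was estimated chromatographically on a human albumin column. Retention was correlated against a standard series of compounds with known cPPB values.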

Data set [6] is described as follows: Metabolic stability in human liver microsomes. It counts as in vitro ADME. In short, it runs like this:
(§2)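 Test compound (1 µM) was incubated with human or mouse liver microsomes (0.4 mg/mL protein) at 37 °C. Reactions were started with an NADPH-regenerating system and quenched at 2, 30 and 60 min. Remaining compound was quantified by LCMS to derive half-life, in vitro intrinsic clearance and predicted hepatic extraction ratio.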
On the technique in general: Liver microsomes are vesicles of endoplasmic reticulum, rich in cytochrome P450 enzymes.

In data set [7] the test system is human liver cells (HC-04). Description: Mammalian cell cytotoxicity screen. It counts as cell-based. To be noted: HC04, 24 h, read-out: HCO4 IC50. In short, it runs like this: (§3)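 HEK-293 and HC-04 were kept in DMEM with 10% heat-inactivated bovine serum, 2 mM L-glutamine, penicillin/streptomycin and gentamicin (no Medium 199), at 36.5 °C with 5% CO2. Cells (~20,000/well) were grown to confluence, then treated with 0–100 µM test compound for 24 h in duplicate. Alamar Blue (0.5 mM resazurin, 4 h, 37 °C) was read at ex 530/25, em 590/25; viability was relative to untreated cells (100%).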

For data set [8], the system named is Salmonella typhimurium (TA100 strain). In words: Bacterial reverse mutation assay. It counts as cell-based. Conditions: 0.75 μM (ca. 3x average T. gondii IC50).
Data set [9] in a line: Kinetic aqueous solubility by nephelometry. To be noted: PBS pH 6.5, pH 6.5, aqueous buffer, kinetic from dmso stock. It counts as physicochemical. In short, it runs like this: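 Kinetic solubility was determined by nephelometry after 30 min at room temperature. A solubility range was reported.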
For data set [10], the system named is PRU T. gondii. Description: T. gondii growth inhibition in vitro screen, PRU-dTom strain. It counts as cell-based, Toxoplasma gondii. Conditions: for IC50: Toxoplasma gondii, 120 h, read-out: PRU T. gondii IC50; for activity against PRU T. gondii (in words): PRU strain. A digest of the protocol:
(§4)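 HFF (~20,000/well) were grown to confluence, then infected with dTomato-expressing tachyzoites: RH 2000/well for 24 h, or PRU 8000/well for 48 h, at 37 °C. Medium was replaced and test compound in DMSO added at 0–100 µM in duplicate, with pyrimethamine as positive control. Fluorescence (ex 530/25, em 590/25) was read over 5 days; IC50 was the concentration halving RFU at day 5.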

Data set [11] concerns human embryonic kidney cells (HEK-293). Description: Mammalian cell cytotoxicity screen. To be noted: HEK293, 24 h, read-out: HEK293 IC50. It counts as cell-based. In short, it runs like this:
as §3

The subject of data set [12] is RH-dTom tachyzoites. Description: Extracellular parasite pre-treatment assay. To be noted: Toxoplasma gondii, read-out: parasite growth, % of control. It counts as cell-based. In short, it runs like this: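 RH-dTom tachyzoites were isolated from culture and resuspended in D10 medium at 10e6/mL. They were exposed to 10 µM test compound for 4 h, then centrifuged and washed twice. Confluent HFF in 96-well plates were infected with 2000 treated tachyzoites per well. Parasite growth was read by fluorescence at 5 days post-infection and expressed relative to control.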

The nature of data set [13]: Metabolic stability in mouse liver microsomes. It counts as in vitro ADME. In short, it runs like this: as §2
In data set [14] the test system is RH T. gondii. In words: T. gondii growth inhibition in vitro screen, RH-dTom strain. It counts as cell-based, Toxoplasma gondii. Conditions: for activity against RH T. gondii (in words): primary screen. In short, it runs like this: as §4
Data set [15] concerns ME49 strain T. gondii. In words: In vivo survivorship challenge in murine model. Further details: species or system Toxoplasma gondii. In short, it runs like this:
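Female Swiss Webster mice, 2 months old, were infected intraperitoneally with 5000 ME49 tachyzoites. Dosing started simultaneously: test compound 5 mg/kg (n = 10), pyrimethamine 5 mg/kg (n = 20) or solvent (n = 24), IP once daily for 10 days. Vehicle was 5% DMSO, 47.5% propylene glycol, 47.5% Kollisolv. Mice were weighed daily; survival was followed over 40 d by Kaplan-Meier.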

Data set [16] relates to T. gondii. To be noted: ref Sanford et al., 2018; cited from earlier work.

Chain of human albumin (P02768 25-609): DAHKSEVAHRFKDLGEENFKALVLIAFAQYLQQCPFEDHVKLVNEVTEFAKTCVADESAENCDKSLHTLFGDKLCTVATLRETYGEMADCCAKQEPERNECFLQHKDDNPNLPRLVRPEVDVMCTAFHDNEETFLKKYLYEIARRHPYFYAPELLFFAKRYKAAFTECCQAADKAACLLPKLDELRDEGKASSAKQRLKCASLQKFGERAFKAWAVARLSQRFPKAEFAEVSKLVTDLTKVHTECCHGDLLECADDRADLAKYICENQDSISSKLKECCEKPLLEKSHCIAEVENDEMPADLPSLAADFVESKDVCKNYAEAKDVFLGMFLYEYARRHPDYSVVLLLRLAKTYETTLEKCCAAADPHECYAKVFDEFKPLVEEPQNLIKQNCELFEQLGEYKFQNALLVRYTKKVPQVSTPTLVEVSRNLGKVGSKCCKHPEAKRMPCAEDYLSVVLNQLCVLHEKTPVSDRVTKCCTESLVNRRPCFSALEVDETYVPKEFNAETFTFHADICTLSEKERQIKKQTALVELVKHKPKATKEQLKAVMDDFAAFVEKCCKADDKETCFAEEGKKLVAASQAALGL

`CC(C)(C)C1=CC(=NNC(=O)c2ccccc2)C=C(C(C)(C)C)C1=O` [KGW15, N'-(3,5-di-tert-butyl-4-oxocyclohexa-2,5-dien-1-ylidene)benzohydrazide]: the IC50 in [1] was above 100 µM.
Regarding `Cc1ccc(C(=O)NN=C2C=C(C(C)(C)C)C(=O)C(C(C)(C)C)=C2)cc1` [KGW42, N'-(3,5-di-tert-butyl-4-oxocyclohexa-2,5-dien-1-ylidene)-4-methylbenzohydrazide], in data set [1], the half-inhibitory concentration (IC50) was above 100 µM.
On to `CC(C)(C)C1=CC(=NNC(=O)c2ccc(O)cc2)C=C(C(C)(C)C)C1=O` [KGW43, N'-(3,5-di-tert-butyl-4-oxocyclohexa-2,5-dien-1-ylidene)-4-hydroxybenzohydrazide], for which, in data set [1], the IC50 is above 100 µM.
Consider `CC(C)(C)C1=CC(=NNC(=O)c2ccc([N+](=O)[O-])cc2)C=C(C(C)(C)C)C1=O` [KGW44, N'-(3,5-di-tert-butyl-4-oxocyclohexa-2,5-dien-1-ylidene)-4-nitrobenzohydrazide], for which the IC50 in data set [1] is above 100 µM; in data set [2] it was above 100 µM; in [4], above 100 µM; in [7], above 100 µM; in [10] it was 0.99 µM; in [11], above 100 µM. The “parasite growth, % of control” value in [3] (HFF pre-treated 10 μM 24 h, washed, then infected, 5 days post-infection) was “no significant change in growth”. Further, in data set [5], the “cPPB (% Bound)” value was 84.3 % Bound. Also, the “Predicted EH” value in data set [6] is 0.45. Moreover, the half-life at 1 μM turned out to be 1.38 h in data set [6] and 0.15 h in data set [13]. Further, the microsomal CLint at 1 μM came out at 21 µL/min/mg in data set [6] and 99 µL/min/mg in data set [13]. Besides, the “Ames Assay” value in data set [8] is given as “neither compound was mutagenic; also recorded: Negative”. Also, the solubility (kinetic) at 30 min in [9] was below 1.6 µg/mL. Also, the activity at 10 µM in data set [12] amounted to 60.3%.
As to `CC(C)(C)C1=CC(=NNC(=O)c2c[nH]cn2)C=C(C(C)(C)C)C1=O` [KGW45, N'-(3,5-di-tert-butyl-4-oxocyclohexa-2,5-dien-1-ylidene)-1H-imidazole-4-carbohydrazide], in data set [1], the IC50 is above 100 µM. In data set [14] (RH strain), the “activity against RH T. gondii (in words)” value is reported as “significantly weakened”.
As for `CC(C)(C)C1=CC(=NNC(=O)c2ccc(C#N)cc2)C=C(C(C)(C)C)C1=O` [KGW54, 4-cyano-N'-(3,5-di-tert-butyl-4-oxocyclohexa-2,5-dien-1-ylidene)benzohydrazide], the IC50 was above 100 µM in [1]; 2.2 µM in data set [10]; 1.2 µM in data set [14] (read-out: RH T. gondii IC50, RH-dTom tachyzoites in HFF, fluorescence, day 5).
Take `CC(C)(C)C1=CC(=NNc2ccc([N+](=O)[O-])cc2[N+](=O)[O-])C=C(C(C)(C)C)C1=O` [KGW59, 2,6-di-tert-butyl-4-(2-(2,4-dinitrophenyl)hydrazineylidene)cyclohexa-2,5-dien-1-one]: the IC50 in data set [1] was above 100 µM; in [2], above 100 µM; in data set [4] it was above 100 µM; in data set [7], above 100 µM; in data set [10] it was 1.4 µM; in [11], above 100 µM. The activity at 10 µM in data set [3] (Toxoplasma gondii, HFF, read-out: parasite growth, % of control) was found to be 30.2%. Moreover, the “Predicted EH” value in [6] is 0.38; in [13], 0.50. The half-life at 1 μM in data set [6] was 1.85 h; in data set [13], 0.617 h. In addition, the microsomal CLint at 1 μM in data set [6] was 16 µL/min/mg; in data set [13], 46 µL/min/mg. Further, in [8], the “Ames Assay” value is reported as “neither compound was mutagenic; also recorded: Negative”. This compound also registered a kinetic solubility at 30 min in data set [9] below 1.6 µg/mL. Moreover, the “survivorship (in words)” value in [15] is “significantly increased survivorship”.
On to `CCOc1ccc(C(=O)NN=C2C=C(C(C)(C)C)C(=O)C(C(C)(C)C)=C2)cc1` [KGW64, N'-(3,5-di-tert-butyl-4-oxocyclohexa-2,5-dien-1-ylidene)-4-ethoxybenzohydrazide], for which the “activity against PRU T. gondii (in words)” value in [10] was “only weakly active”.
As to `CC(C)(C)C1=CC(=NNC(=O)c2cccnc2)C=C(C(C)(C)C)C1=O` [KGW65, N'-(3,5-di-tert-butyl-4-oxocyclohexa-2,5-dien-1-ylidene)nicotinohydrazide], in data set [10], the “activity against PRU T. gondii (in words)” value is “completely inactive”.
On to `CC(C)(C)C1=CC(=NNC(=O)C2CCCCC2)C=C(C(C)(C)C)C1=O` [KGW66, N'-(3,5-di-tert-butyl-4-oxocyclohexa-2,5-dien-1-ylidene)cyclohexanecarbohydrazide], for which, in [14] (RH strain), the “activity against RH T. gondii (in words)” value is listed as “abolished activity”.
For `Cc1ccc(C(=O)ON=C2C=C(C(C)(C)C)C(=O)C(C(C)(C)C)=C2)cc1` [KGW72, 2,6-di-tert-butyl-4-(((4-methylbenzoyl)oxy)imino)cyclohexa-2,5-dien-1-one], the IC50 in [1] is above 100 µM. Besides, the “reduction of potency relative to KG8” value in [14] (RH strain) is 6 fold.
Turning to `CC1(C)CC(=NNC(=O)c2ccncc2)CC(C)(C)C1=O` [KGW73, N'-(3,3,5,5-tetramethyl-4-oxocyclohexylidene)isonicotinohydrazide], the concentration for half-maximal inhibition (IC50) in data set [1] is above 100 µM. In data set [14] (RH strain), the “activity against RH T. gondii (in words)” value is “inactive”.
For `NNC(=O)c1ccncc1` [isoniazid], the “activity against T. gondii in vitro (in words)” value in data set [16] was “inactive”.

The IC50 is the concentration at which inhibition is half-maximal. As usually defined, the half-life is the time needed for the level to fall by half in the phase considered. The low end stands for rapid decline, the high end for slow decline. Usually microsomal CLint stands for the capacity of the preparation to metabolise the compound, expressed as a volume cleared per time. A word on the kinetic solubility: it is the concentration staying in solution when a stock, usually in DMSO, is diluted into the medium.

The values are drawn from publication PMC6262783 (International Journal for Parasitology: Drugs and Drug …, 2018).
